Measured values: ChEMBL document CHEMBL4414562, “Discovery of the First in Vivo Active Inhibitors of the Soluble Epoxide Hydrolase Phosphatase Domain” (J Med Chem, 2019)
Calls of active or inactive are those of the source. The calls are words filed in the database; no cut-off is given here.

Experiments:
[1] = target: T1, Bifunctional epoxide hydrolase 2 (Rattus norvegicus, UniProt P80299); test: Inhibition of hydrolase activity of full length rat soluble epoxide hydrolase pre-incubated for 30 mins before PHOME substrate addition by fluorescence based assay
T1 sequence (P80299 whole entry): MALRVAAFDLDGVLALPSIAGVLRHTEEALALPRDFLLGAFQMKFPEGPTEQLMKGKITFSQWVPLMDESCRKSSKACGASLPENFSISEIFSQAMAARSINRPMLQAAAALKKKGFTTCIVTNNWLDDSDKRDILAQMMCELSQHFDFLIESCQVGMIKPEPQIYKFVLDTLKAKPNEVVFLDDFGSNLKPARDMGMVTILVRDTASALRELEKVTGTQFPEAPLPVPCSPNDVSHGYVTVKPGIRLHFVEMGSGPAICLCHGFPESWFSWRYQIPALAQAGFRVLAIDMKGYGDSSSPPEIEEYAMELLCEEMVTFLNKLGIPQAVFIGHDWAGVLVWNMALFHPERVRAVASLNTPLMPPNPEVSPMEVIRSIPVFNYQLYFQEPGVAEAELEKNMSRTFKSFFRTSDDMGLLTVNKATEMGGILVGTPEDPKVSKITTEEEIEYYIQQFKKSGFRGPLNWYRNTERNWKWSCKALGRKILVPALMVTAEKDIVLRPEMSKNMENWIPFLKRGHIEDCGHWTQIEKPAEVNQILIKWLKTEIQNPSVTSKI
Summary of the method: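 Hydrolase assay with 0.1 μM full-length enzyme in Bis-Tris pH 7 containing 0.1 mg/mL BSA and 0.01% Triton X-100. […] Reaction started with PHOME (50 μM final). 6-Methoxynaphthaldehyde fluorescence (ex 330/em 465 nm) read every minute for 45 min. Triplicates.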

[2] = target: T2, Peroxisome proliferator-activated receptor alpha (Homo sapiens) (UniProt Q07869); test: Activation of Gal4-fused human PPARalpha LBD transfected in HEK293T cells at 10 uM after 12 to 14 hrs by luciferase reporter gene assay; type: cell-based
T2 sequence (whole entry): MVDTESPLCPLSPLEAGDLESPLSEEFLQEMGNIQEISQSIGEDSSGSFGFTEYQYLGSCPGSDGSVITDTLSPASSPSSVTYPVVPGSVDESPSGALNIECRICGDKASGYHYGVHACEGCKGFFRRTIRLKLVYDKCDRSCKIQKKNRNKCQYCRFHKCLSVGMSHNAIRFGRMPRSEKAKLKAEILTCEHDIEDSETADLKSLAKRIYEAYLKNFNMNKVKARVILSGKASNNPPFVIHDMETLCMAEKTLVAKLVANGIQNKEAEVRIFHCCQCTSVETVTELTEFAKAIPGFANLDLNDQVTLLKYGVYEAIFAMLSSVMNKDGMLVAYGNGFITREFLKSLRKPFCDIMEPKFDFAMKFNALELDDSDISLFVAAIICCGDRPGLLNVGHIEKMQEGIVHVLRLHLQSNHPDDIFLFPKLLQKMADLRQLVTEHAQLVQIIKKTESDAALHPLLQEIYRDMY
Summary of the method: (§1)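 Gal4–human nuclear receptor LBD fusion (pFA-CMV-hNR-LBD) co-transfected with pFR-Luc and pRL-SV40 (Lipofectamine LTX) into HEK293T cells seeded the day before. 5 h post-transfection, compound added in Opti-MEM with 0.1% DMSO and incubated 12−14 h. Dual-Glo firefly/Renilla luciferase read. Activation expressed relative to reference agonist at 1 μM. Triplicates, ≥3 independent experiments.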

[3] = target: T3, Peroxisome proliferator-activated receptor delta (Homo sapiens) (UniProt Q03181); test: Activation of Gal4-fused human PPARbeta/delta LBD transfected in HEK293T cells at 10 uM after 12 to 14 hrs by luciferase reporter gene assay; type: cell-based; summary of the method: as §1
T3 sequence (whole entry): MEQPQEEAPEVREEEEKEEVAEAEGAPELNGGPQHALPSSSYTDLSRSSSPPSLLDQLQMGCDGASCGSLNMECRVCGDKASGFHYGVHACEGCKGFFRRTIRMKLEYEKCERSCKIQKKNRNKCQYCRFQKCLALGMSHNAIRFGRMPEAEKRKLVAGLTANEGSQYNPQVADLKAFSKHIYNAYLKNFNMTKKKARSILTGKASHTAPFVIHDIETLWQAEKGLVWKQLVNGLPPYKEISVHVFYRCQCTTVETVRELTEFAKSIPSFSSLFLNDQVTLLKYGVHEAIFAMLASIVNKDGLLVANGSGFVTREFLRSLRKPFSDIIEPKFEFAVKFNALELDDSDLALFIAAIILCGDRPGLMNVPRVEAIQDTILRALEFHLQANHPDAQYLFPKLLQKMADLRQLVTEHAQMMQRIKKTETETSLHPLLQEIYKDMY

[4] = target: T4, Oxysterols receptor LXR-alpha (Homo sapiens) (UniProt Q13133); test: Activation of Gal4-fused human LXRalpha LBD transfected in HEK293T cells at 10 uM after 12 to 14 hrs by luciferase reporter gene assay; type: cell-based; summary of the method: as §1
T4 sequence (whole entry): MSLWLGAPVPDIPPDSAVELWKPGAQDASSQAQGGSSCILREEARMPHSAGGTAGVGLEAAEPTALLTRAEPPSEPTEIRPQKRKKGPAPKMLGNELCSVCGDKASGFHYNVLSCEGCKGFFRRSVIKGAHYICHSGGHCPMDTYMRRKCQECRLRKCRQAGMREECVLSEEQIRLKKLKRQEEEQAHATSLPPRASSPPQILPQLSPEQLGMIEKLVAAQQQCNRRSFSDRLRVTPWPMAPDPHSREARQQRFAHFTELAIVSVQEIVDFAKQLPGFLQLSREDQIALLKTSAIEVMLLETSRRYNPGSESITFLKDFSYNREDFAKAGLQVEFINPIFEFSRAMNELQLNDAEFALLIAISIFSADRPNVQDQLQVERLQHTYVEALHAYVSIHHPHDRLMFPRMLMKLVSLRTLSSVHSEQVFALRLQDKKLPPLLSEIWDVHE

| IC50 [1] | Activity [2] | Activity [3] | Activity [4] | SMILES |
| --- | --- | --- | --- | --- |
| > 30 µM | inactive | inactive | inactive | O=C(O)CCCc1nc(-c2ccc(Cl)c(Cl)c2)c(-c2ccccc2)o1 |
| > 300 µM | inactive | inactive | inactive | O=C(O)CCc1nc(-c2ccccc2)c(-c2ccccc2)o1 [OXAPROZIN] |
